# The source made the active and inactive calls. The calls are words filed in the database; no cut-off is given here.
# Key:
# [1] = target: T1, Tyrosine-protein kinase SYK (Homo sapiens, UniProt P43405)
# [2] = target: T1, Tyrosine-protein kinase SYK; assay: Inhibition of Syk in anti-igM stimulated human Ramos B cells assessed as phospho-BLNK level preincubated for 30 mins followed by anti-IgM stimulation measured after 15 mins by flow cytometric analysis; assay type: cell-based
# [3] = target: T1, Tyrosine-protein kinase SYK; assay: Inhibition of Syk in anti-CD32 stimulated CD14+ human monocytes in presence of 90% human blood assessed as phospho-SLP76 level preincubated for 30 mins followed by anti-CD32 stimulation measured after 5 mins by flow cytometric analysis
# [4] = Mean residence time in Sprague-Dawley rat at 1 mg/kg, iv and 3 mg/kg, po administered as cassette dosing; assay type: ADME, organism-based; settings: in vivo
# Outline: (§1)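 Cassette dosing in Sprague Dawley rats: iv 1 mg/kg in NMP/PEG200 (3:7) and po 3 mg/kg in CMC/water/Tween (0.5:99:0.5). Dose-normalized values are marked as such.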
# Rattus norvegicus [5] = assay: Dose normalized Cmax in Sprague-Dawley rat at 1 mg/kg, iv and 3 mg/kg, po administered as cassette dosing; assay type: ADME, organism-based; settings: in vivo
# Outline: as §1
# Aurora kinase A = target: T2, Aurora kinase A (Homo sapiens, UniProt O14965); assay: Inhibition of aurora A kinase (unknown origin) by enzymatic assay
# T2 sequence (O14965 whole entry): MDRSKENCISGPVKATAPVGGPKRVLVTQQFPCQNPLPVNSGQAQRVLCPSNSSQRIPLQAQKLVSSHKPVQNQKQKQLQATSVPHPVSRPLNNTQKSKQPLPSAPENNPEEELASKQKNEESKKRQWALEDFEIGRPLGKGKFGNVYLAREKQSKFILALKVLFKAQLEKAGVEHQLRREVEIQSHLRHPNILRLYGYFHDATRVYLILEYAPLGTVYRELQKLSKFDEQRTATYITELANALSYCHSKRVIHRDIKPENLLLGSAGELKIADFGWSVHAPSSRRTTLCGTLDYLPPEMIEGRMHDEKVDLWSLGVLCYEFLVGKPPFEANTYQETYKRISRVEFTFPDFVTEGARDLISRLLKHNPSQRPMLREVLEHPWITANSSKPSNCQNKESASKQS
# [6] = Clearance in Sprague-Dawley rat at 1 mg/kg, iv and 3 mg/kg, po administered as cassette dosing; assay type: ADME, organism-based; settings: in vivo
# Outline: as §1
# [7] = Volume of distribution at steady state in Sprague-Dawley rat at 1 mg/kg, iv and 3 mg/kg, po administered as cassette dosing; assay type: ADME, organism-based; settings: in vivo, read-out: Vdss
# Outline: as §1
# Rattus norvegicus [8] = assay: Dose normalized AUC in Sprague-Dawley rat at 3 mg/kg, po administered as cassette dosing; assay type: ADME, organism-based; settings: in vivo
# Outline: as §1
# [9] = Oral bioavailability in Sprague-Dawley rat at 3 mg/kg administered as cassette dosing; assay type: ADME, organism-based; settings: in vivo
# Outline: as §1
# Liver microsome [10] = assay: Drug metabolism in rat liver microsomes assessed as pyrazole hydroxylation; assay type: ADME
# Liver microsome [11] = assay: Drug metabolism in rat liver microsomes assessed as pyrazole N-demethylation; assay type: ADME
# Liver microsome [12] = assay: Drug metabolism in rat liver microsomes assessed as lactam hydroxylation; assay type: ADME
# Liver microsome [13] = assay: Drug metabolism in human liver microsomes assessed as pyrazole hydroxylation; assay type: ADME
# Liver microsome [14] = assay: Drug metabolism in human liver microsomes assessed as pyrazole N-demethylation; assay type: ADME
# Liver microsome [15] = assay: Drug metabolism in human liver microsomes assessed as lactam hydroxylation; assay type: ADME
# [16] = target: T3, Voltage-gated inwardly rectifying potassium channel KCNH2 (Homo sapiens, UniProt Q12809); assay: Inhibition of human ERG by automated patch clamp assay
# [17] = target: T3, Voltage-gated inwardly rectifying potassium channel KCNH2; assay: Inhibition of human ERG at 30 uM by manual patch clamp assay
# Blood = assay: Drug level in rat blood at 1 mg/kg, iv; assay type: ADME, organism-based; settings: in vivo
# Outline: (§2)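 Rats received a single iv dose of 1 mg/kg. Compound concentrations were measured in blood, liver and kidney and expressed as ng/g.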
# Liver = assay: Drug level in rat liver at 1 mg/kg, iv; assay type: ADME, organism-based; settings: in vivo
# Outline: as §2
# Kidney = assay: Drug level in rat kidney at 1 mg/kg, iv; assay type: ADME, organism-based; settings: in vivo
# Outline: as §2
# [18] = Ratio of drug level in liver to blood in rat at 1 mg/kg, iv; assay type: ADME, organism-based
# Outline: (§3)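 Rats received a single 1 mg/kg iv dose. Compound levels were then measured in blood, liver and kidney and expressed as ng/g of matrix. The ratio is tissue level over blood level.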
# [19] = Ratio of drug level in kidney to blood in rat at 1 mg/kg, iv; assay type: ADME, organism-based
# Outline: as §3
# [20] = Solubility in pH 6.8 solution; assay type: physicochemical
# [21] = Protein binding in human; assay type: ADME, organism-based; settings: plasma, read-out: PB (converted)
# [22] = Half life in rat liver microsomes; assay type: ADME
# Rattus norvegicus [23] = assay: In vivo inhibition of Syk in Lewis rat assessed as reduction in antiCD32-antibody-induced SLP76 phosphorylation in peripheral blood monocytes at 3 mg/kg, po measured after 2 hrs relative to vehicle-treated control; assay type: functional
# Outline: (§4)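 Lewis rats were given a single oral dose of 3 mg/kg. Blood was sampled at 2, 4, 8 and 24 h for compound levels. Ex vivo, peripheral blood monocytes were stimulated through FcγR with anti-CD32 antibody, and SLP76 phosphorylation was quantified as % pSLP76.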
# Rattus norvegicus [24] = assay: In vivo inhibition of Syk in Lewis rat assessed as reduction in antiCD32-antibody-induced SLP76 phosphorylation in peripheral blood monocytes at 3 mg/kg, po measured after 4 hrs relative to vehicle-treated control; assay type: functional
# Outline: as §4
# Rattus norvegicus [25] = assay: In vivo inhibition of Syk in Lewis rat assessed as reduction in antiCD32-antibody-induced SLP76 phosphorylation in peripheral blood monocytes at 3 mg/kg, po measured after 8 hrs relative to vehicle-treated control; assay type: functional
# Outline: as §4
# Rattus norvegicus [26] = assay: In vivo inhibition of Syk in Lewis rat assessed as reduction in antiCD32-antibody-induced SLP76 phosphorylation in peripheral blood monocytes at 3 mg/kg, po measured after 24 hrs relative to vehicle-treated control; assay type: functional, organism-based
# Outline: as §4
# [27] = Drug uptake in Lewis rat blood at 3 mg/kg, po measured after 2 hrs; assay type: ADME, organism-based; settings: read-out: Drug uptake
# Outline: as §4
# [28] = Drug uptake in Lewis rat blood at 3 mg/kg, po measured after 4 hrs; assay type: ADME, organism-based; settings: read-out: Drug uptake
# Outline: as §4
# [29] = Drug uptake in Lewis rat blood at 3 mg/kg, po measured after 8 hrs; assay type: ADME, organism-based; settings: read-out: Drug uptake
# Outline: as §4
# [30] = Drug uptake in Lewis rat blood at 3 mg/kg, po measured after 24 hrs; assay type: ADME, organism-based; settings: read-out: Drug uptake
# Outline: as §4
# Aurora kinase B = Aurora kinase B (Homo sapiens, UniProt Q96GD4); assay: Inhibition of aurora B kinase (unknown origin) by cell based assay
# Salmonella typhimurium = assay: Toxicity in Salmonella typhimurium by Ames test; assay type: organism-based; settings: salmonella enterica subsp. enterica serovar typhimurium
# [31] = Toxicity in micronucleus (unknown origin) by micronucleus test
# [32] = target: T3, Voltage-gated inwardly rectifying potassium channel KCNH2; assay: Inhibition of human ERG by binding assay
# T3 sequence (Q12809 whole entry): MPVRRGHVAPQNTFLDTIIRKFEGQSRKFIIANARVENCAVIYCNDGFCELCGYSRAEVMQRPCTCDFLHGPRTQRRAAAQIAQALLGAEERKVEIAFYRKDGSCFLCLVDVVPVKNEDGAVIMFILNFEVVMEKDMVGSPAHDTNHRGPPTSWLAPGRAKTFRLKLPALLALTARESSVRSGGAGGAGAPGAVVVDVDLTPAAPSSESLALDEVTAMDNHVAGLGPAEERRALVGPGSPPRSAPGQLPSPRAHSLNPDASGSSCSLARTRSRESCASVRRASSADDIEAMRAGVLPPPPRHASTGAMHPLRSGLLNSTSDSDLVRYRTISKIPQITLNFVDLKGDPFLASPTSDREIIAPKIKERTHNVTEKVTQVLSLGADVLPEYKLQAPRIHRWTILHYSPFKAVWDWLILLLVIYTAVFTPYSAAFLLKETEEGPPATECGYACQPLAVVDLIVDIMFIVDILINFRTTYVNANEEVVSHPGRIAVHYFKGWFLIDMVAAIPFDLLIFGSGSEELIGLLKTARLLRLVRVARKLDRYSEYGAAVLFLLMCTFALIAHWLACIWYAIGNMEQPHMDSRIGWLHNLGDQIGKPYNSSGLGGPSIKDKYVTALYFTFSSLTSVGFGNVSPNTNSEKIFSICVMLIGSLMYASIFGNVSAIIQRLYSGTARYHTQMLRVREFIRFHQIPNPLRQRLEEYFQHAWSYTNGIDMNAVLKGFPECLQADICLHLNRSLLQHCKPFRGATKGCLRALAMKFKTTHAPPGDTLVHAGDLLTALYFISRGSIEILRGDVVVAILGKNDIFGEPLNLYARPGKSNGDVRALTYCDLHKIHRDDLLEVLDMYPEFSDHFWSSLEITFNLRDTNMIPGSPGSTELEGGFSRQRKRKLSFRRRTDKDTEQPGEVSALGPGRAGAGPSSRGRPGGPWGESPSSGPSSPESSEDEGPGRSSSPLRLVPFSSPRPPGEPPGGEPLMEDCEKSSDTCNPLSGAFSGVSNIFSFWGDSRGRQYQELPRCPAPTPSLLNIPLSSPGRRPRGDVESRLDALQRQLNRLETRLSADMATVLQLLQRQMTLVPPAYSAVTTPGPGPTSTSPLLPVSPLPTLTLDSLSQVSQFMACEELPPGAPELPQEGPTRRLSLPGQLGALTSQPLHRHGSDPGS
# Sequence of Aurora kinase B (Q96GD4 whole entry): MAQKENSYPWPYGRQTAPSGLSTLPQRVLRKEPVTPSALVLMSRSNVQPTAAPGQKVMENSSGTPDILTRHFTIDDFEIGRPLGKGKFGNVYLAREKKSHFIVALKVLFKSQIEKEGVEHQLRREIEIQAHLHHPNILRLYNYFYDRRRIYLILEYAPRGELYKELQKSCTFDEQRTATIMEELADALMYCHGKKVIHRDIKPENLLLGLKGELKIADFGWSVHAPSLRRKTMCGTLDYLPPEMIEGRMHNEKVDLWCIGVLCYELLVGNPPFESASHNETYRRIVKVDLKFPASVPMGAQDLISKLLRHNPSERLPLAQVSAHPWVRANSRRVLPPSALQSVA
smiles,measurement,setting,value
C[C@@H](Oc1cc(-c2cnn(C)c2)cc2ncsc12)[C@H]1CNC(=O)C1,IC50,[1],33 nM
same,IC50,[2],89 nM
same,IC50,[3],186 nM
C[C@@H](Oc1nc(-c2cnn(C)c2)cc2ncsc12)[C@H]1CNC(=O)C1,IC50,[1],26 nM
same,IC50,[2],284 nM
same,IC50,[3],538 nM
same,MRT,[4],42 min
same,Cmax/dose,Rattus norvegicus [5],103 nM
COc1ccc(-c2cc3ncsc3c(O[C@H](C)[C@H]3CNC(=O)C3)n2)cc1OC,IC50,Aurora kinase A,≤ 100 nM
same,IC50,[1],5 nM
same,IC50,[2],132 nM
same,IC50,[3],517 nM
same,clearance,[6],53 mL/min/kg
same,Vd,[7],1.2 L/kg
same,MRT,[4],24 min
same,AUC/dose,Rattus norvegicus [8],858 nM.hr/(mg/kg)
same,bioavailability,[9],35%
same,Cmax/dose,Rattus norvegicus [5],178 nM
same,Drug metabolism,Liver microsome [10],metabolite_detected
same,Drug metabolism,Liver microsome [11],metabolite_detected
same,Drug metabolism,Liver microsome [12],metabolite_detected
same,Drug metabolism,Liver microsome [13],metabolite_detected
same,Drug metabolism,Liver microsome [14],metabolite_detected
same,Drug metabolism,Liver microsome [15],metabolite_detected
CN(C)c1ccc(-c2cc3ncccc3c(NCCCN)n2)cc1,Drug metabolism,Liver microsome [10],metabolite_detected
same,Drug metabolism,Liver microsome [11],metabolite_detected
same,Drug metabolism,Liver microsome [12],metabolite_detected
same,Drug metabolism,Liver microsome [13],metabolite_detected
same,Drug metabolism,Liver microsome [14],metabolite_detected
same,Drug metabolism,Liver microsome [15],metabolite_detected
NC(=O)c1nnc(N[C@@H]2CCCC[C@@H]2N)nc1Nc1cccc2cc[nH]c12,IC50,[16],28000 nM
same,inhibition (INH),[17],Not Active
same,Drug uptake,Blood,41 ng/g
same,Drug uptake,Liver,9175 ng/g
same,Drug uptake,Kidney,3866 ng/g
same,Kp,[18],100
same,Kp,[19],100
same,Cmax/dose,Rattus norvegicus [5],80 nM
C[C@@H](Oc1cc(-c2cnn(C(F)F)c2)cc2nscc12)[C@H]1CNC(=O)C1,IC50,[1],57 nM
same,IC50,[2],340 nM
same,IC50,[3],1020 nM
same,MRT,[4],156 min
same,Cmax/dose,Rattus norvegicus [5],263 nM
C[C@@H](Oc1cc(-c2cnn(C(F)F)c2)cc2nscc12)[C@H]1CNC(=O)O1,IC50,[1],16 nM
same,IC50,[2],328 nM
same,IC50,[3],197 nM
same,MRT,[4],168 min
same,Cmax/dose,Rattus norvegicus [5],614 nM
C[C@@H](Oc1nc(-c2cnn(C)c2)cc2nscc12)[C@H]1CNC(=O)C1,IC50,Aurora kinase A,800 nM
same,IC50,[1],40 nM
same,IC50,[2],247 nM
same,IC50,[3],290 nM
same,clearance,[6],86 mL/min/kg
same,Vd,[7],2.4 L/kg
same,MRT,[4],30 min
same,AUC/dose,Rattus norvegicus [8],577 nM.hr/(mg/kg)
same,bioavailability,[9],27%
same,Cmax/dose,Rattus norvegicus [5],109 nM
same,solubility,[20],> 1000 µM
same,fraction unbound,[21],0.2
same,half-life,[22],34 min
same,Drug metabolism,Liver microsome [10],metabolite_detected
same,Drug metabolism,Liver microsome [11],metabolite_detected
same,Drug metabolism,Liver microsome [12],metabolite_detected
same,Drug metabolism,Liver microsome [13],metabolite_detected
same,Drug metabolism,Liver microsome [14],metabolite_detected
same,Drug metabolism,Liver microsome [15],metabolite_detected
C[C@@H](Oc1cc(-c2cnn(C(F)F)c2)cc2ncsc12)[C@H]1CNC(=O)O1,IC50,[1],9 nM
same,IC50,[2],107 nM
same,IC50,[3],230 nM
same,MRT,[4],282 min
same,Cmax/dose,Rattus norvegicus [5],803 nM
C[C@@H](Oc1cc(-c2cnn(C)c2)cc2nscc12)[C@H]1CNC(=O)C1,IC50,Aurora kinase A,576 nM
same,IC50,[1],46 nM
same,IC50,[2],161 nM
same,IC50,[3],298 nM
same,clearance,[6],45 mL/min/kg
same,Vd,[7],2.4 L/kg
same,MRT,[4],54 min
same,AUC/dose,Rattus norvegicus [8],1056 nM.hr/(mg/kg)
same,bioavailability,[9],30%
same,Cmax/dose,Rattus norvegicus [5],94 nM
same,solubility,[20],> 1000 µM
same,fraction unbound,[21],0.2
same,half-life,[22],34 min
same,Drug metabolism,Liver microsome [10],metabolite_detected
same,Drug metabolism,Liver microsome [11],metabolite_detected
same,Drug metabolism,Liver microsome [12],metabolite_detected
same,Drug metabolism,Liver microsome [13],metabolite_detected
same,Drug metabolism,Liver microsome [14],metabolite_detected
same,Drug metabolism,Liver microsome [15],metabolite_detected
C[C@@H](Oc1cc(-c2cnn(C)c2)cc2nscc12)[C@H]1CNC(=O)O1,IC50,Aurora kinase A,≤ 100 nM
same,clearance,[6],12 mL/min/kg
same,Vd,[7],1.5 L/kg
same,MRT,[4],120 min
same,bioavailability,[9],100%
same,Cmax/dose,Rattus norvegicus [5],477 nM
same,Drug metabolism,Liver microsome [10],metabolite_detected
same,Drug metabolism,Liver microsome [11],metabolite_detected
same,Drug metabolism,Liver microsome [12],metabolite_detected
same,Drug metabolism,Liver microsome [13],metabolite_detected
same,Drug metabolism,Liver microsome [14],metabolite_detected
same,Drug metabolism,Liver microsome [15],metabolite_detected
C[C@@H](Oc1nc(-c2cnn(C(F)F)c2)cc2ncsc12)[C@H]1CNC(=O)O1,IC50,[16],> 30000 nM
same,Drug uptake,Blood,1014 ng/g
same,Drug uptake,Liver,2134 ng/g
same,Drug uptake,Kidney,1433 ng/g
same,inhibition in vivo at 3 mg/kg,Rattus norvegicus [23],78%
same,inhibition in vivo at 3 mg/kg,Rattus norvegicus [24],79%
same,inhibition in vivo at 3 mg/kg,Rattus norvegicus [25],60%
same,inhibition,Rattus norvegicus [26],inactive
same,concentration at 2 h,[27],1930 nM
same,concentration at 4 h,[28],1340 nM
same,concentration at 8 h,[29],827 nM
same,concentration at 24 h,[30],40 nM
same,IC50,Aurora kinase A,57 nM
same,IC50,Aurora kinase B,110 nM
same,Activity,Salmonella typhimurium,Non-toxic
same,Activity,[31],Toxic
same,IC50,[1],38 nM
same,IC50,[2],284 nM
same,IC50,[3],522 nM
same,clearance,[6],4 mL/min/kg
same,Vd,[7],1.3 L/kg
same,MRT,[4],360 min
same,bioavailability,[9],88%
same,Cmax/dose,Rattus norvegicus [5],917 nM
same,IC50,[32],> 30000 nM
same,Drug metabolism,Liver microsome [10],metabolite_detected
same,Drug metabolism,Liver microsome [11],metabolite_detected
same,Drug metabolism,Liver microsome [12],metabolite_detected
same,Drug metabolism,Liver microsome [13],metabolite_detected
same,Drug metabolism,Liver microsome [14],metabolite_detected
same,Drug metabolism,Liver microsome [15],metabolite_detected

# — ChEMBL document CHEMBL3621151, “Orally bioavailable Syk inhibitors with activity in a rat PK/PD model” (Bioorg Med Chem Lett, 2015)
